Experimental data from ChEMBL document CHEMBL1926614, “Substituted thiazoles V. synthesis and antitumor activity of novel thiazolo[2,3-b]quinazoline and pyrido[4,3-d]thiazolo[3,2-a]pyrimidine analogues” (2012).

Experiments:
Type in all cases: functional
HCT-15 = test: Growth inhibition of human HCT15 cells at 10 uM after 48 hrs by coulter counting; conditions: HCT-15, 48 h, read-out: GI
Outline: (§1)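 Single-dose primary screen across the full NCI 60-cell-line panel. Stocks were made in DMSO and diluted in PBS to a final DMSO below 1%. Cultures at 6 × 10⁴ cells/ml were run in duplicate wells alongside PBS/DMSO vehicle controls at 37 °C in humidified 5% CO₂. Data were expressed as percent growth of treated cells.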

UACC-257 = test: Growth inhibition of human UACC257 cells at 10 uM after 48 hrs by coulter counting; conditions: UACC-257, 48 h, read-out: GI
Outline: (§2)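 Single-dose screen in the NCI 60 human tumor cell line panel (nine subpanels). Compounds dissolved in DMSO and diluted in phosphate buffered saline, keeping final DMSO below 1%. Added in duplicate wells to cells at 6 × 10⁴ cells/ml. Controls held PBS and DMSO at matching dilutions. Incubated at 37 °C, humidified, 5% CO₂. Reported as percent growth of treated cells.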

UACC-62 = test: Growth inhibition of human UACC62 cells at 10 uM after 48 hrs by coulter counting; conditions: UACC-62, 48 h, read-out: GI; outline: as §2
CCRF-CEM = test: Growth inhibition of human CCRF-CEM cells at 10 uM after 48 hrs by coulter counting; conditions: read-out: GI; outline: as §1
HL-60(TB) = test: Growth inhibition of human HL-60(TB) cells at 10 uM after 48 hrs by coulter counting; conditions: HL-60, 48 h, read-out: GI
Outline: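 Test compound was dissolved in DMSO and diluted in phosphate-buffered saline to a final DMSO level below 1%. Dilutions were plated in duplicate with cell culture at 6 × 10⁴ cells/ml. Vehicle controls held PBS and DMSO at matching dilutions. Incubation was at 37 °C, humidified, under 5% CO₂. Data were reported as percent growth of treated cells.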

K562 = test: Growth inhibition of human K562 cells at 10 uM after 48 hrs by coulter counting; conditions: K562, 48 h, read-out: GI; outline: as §1
MOLT-4 = test: Growth inhibition of human MOLT4 cells at 10 uM after 48 hrs by coulter counting; conditions: MOLT-4, 48 h, read-out: GI; outline: as §1
RPMI-8226 = test: Growth inhibition of human RPMI8226 cells at 10 uM after 48 hrs by coulter counting; conditions: RPMI-8226, 48 h, read-out: GI; outline: as §1
A549 = test: Growth inhibition of human A549 cells at 10 uM after 48 hrs by coulter counting; conditions: A549, 48 h, read-out: GI; outline: as §1
EKVX = test: Growth inhibition of human EKVX cells at 10 uM after 48 hrs by coulter counting; conditions: read-out: GI; outline: as §1
HOP-62 = test: Growth inhibition of human HOP62 cells at 10 uM after 48 hrs by coulter counting; conditions: HOP-62, 48 h, read-out: GI; outline: as §1
NCI-H226 = test: Growth inhibition of human NCI-H226 cells at 10 uM after 48 hrs by coulter counting; conditions: NCI-H226, 48 h, read-out: GI; outline: as §1
NCI-H23 = test: Growth inhibition of human NCI-H23 cells at 10 uM after 48 hrs by coulter counting; conditions: NCI-H23, 48 h, read-out: GI; outline: as §1
[1] = Growth inhibition of human NCI-322M cells at 10 uM after 48 hrs by coulter counting; conditions: read-out: GI; outline: as §1
NCI-H460 = test: Growth inhibition of human NCI-H460 cells at 10 uM after 48 hrs by coulter counting; conditions: NCI-H460, 48 h, read-out: GI; outline: as §1
NCI-H522 = test: Growth inhibition of human NCI-H522 cells at 10 uM after 48 hrs by coulter counting; conditions: NCI-H522, 48 h, read-out: GI; outline: as §1
HCT-116 = test: Growth inhibition of human HCT116 cells at 10 uM after 48 hrs by coulter counting; conditions: HCT-116, 48 h, read-out: GI; outline: as §1
HT-29 = test: Growth inhibition of human HT-29 cells at 10 uM after 48 hrs by coulter counting; conditions: HT-29, 48 h, read-out: GI; outline: as §1
KM12 = test: Growth inhibition of human KM12 cells at 10 uM after 48 hrs by coulter counting; conditions: KM12, 48 h, read-out: GI; outline: as §1
SF-268 = test: Growth inhibition of human SF268 cells at 10 uM after 48 hrs by coulter counting; conditions: SF-268, 48 h, read-out: GI; outline: as §1
SF-295 = test: Growth inhibition of human SF295 cells at 10 uM after 48 hrs by coulter counting; conditions: SF-295, 48 h, read-out: GI; outline: as §1
SNB-19 = test: Growth inhibition of human SNB19 cells at 10 uM after 48 hrs by coulter counting; conditions: SNB-19, 48 h, read-out: GI; outline: as §1
SNB-75 = test: Growth inhibition of human SNB75 cells at 10 uM after 48 hrs by coulter counting; conditions: SNB-75, 48 h, read-out: GI; outline: as §1
U-251 = test: Growth inhibition of human U251 cells at 10 uM after 48 hrs by coulter counting; conditions: U-251, 48 h, read-out: GI; outline: as §2
LOX IMVI = test: Growth inhibition of human LOXIMVI cells at 10 uM after 48 hrs by coulter counting; conditions: read-out: GI; outline: as §1
M14 = test: Growth inhibition of human M14 cells at 10 uM after 48 hrs by coulter counting; conditions: M14, 48 h, read-out: GI; outline: as §1
MDA-MB-435 = test: Growth inhibition of human MDA-MB-435 cells at 10 uM after 48 hrs by coulter counting; conditions: MDA-MB-435, 48 h, read-out: GI; outline: as §1
SK-MEL-2 = test: Growth inhibition of human SK-MEL-2 cells at 10 uM after 48 hrs by coulter counting; conditions: SK-MEL-2, 48 h, read-out: GI; outline: as §1
SK-MEL-28 = test: Growth inhibition of human SK-MEL-28 cells at 10 uM after 48 hrs by coulter counting; conditions: SK-MEL-28, 48 h, read-out: GI; outline: as §1
SK-MEL-5 = test: Growth inhibition of human SK-MEL-5 cells at 10 uM after 48 hrs by coulter counting; conditions: SK-MEL-5, 48 h, read-out: GI; outline: as §1
NCI/ADR-RES = test: Growth inhibition of human NCI/ADR-RES cells at 10 uM after 48 hrs by coulter counting; conditions: read-out: GI; outline: as §1
A498 = test: Growth inhibition of human A498 cells at 10 uM after 48 hrs by coulter counting; conditions: A498, 48 h, read-out: GI; outline: as §1
ACHN = test: Growth inhibition of human ACHN cells at 10 uM after 48 hrs by coulter counting; conditions: read-out: GI; outline: as §1
CAKI-1 = test: Growth inhibition of human Caki1 cells at 10 uM after 48 hrs by coulter counting; conditions: CAKI-1, 48 h, read-out: GI; outline: as §1
UO-31 = test: Growth inhibition of human UO31 cells at 10 uM after 48 hrs by coulter counting; conditions: UO-31, 48 h, read-out: GI; outline: as §2
DU-145 = test: Growth inhibition of human DU145 cells at 10 uM after 48 hrs by coulter counting; conditions: DU-145, 48 h, read-out: GI; outline: as §1
MCF7 = test: Growth inhibition of human MCF7 cells at 10 uM after 48 hrs by coulter counting; conditions: MCF7, 48 h, read-out: GI; outline: as §1
BT-549 = test: Growth inhibition of human BT549 cells at 10 uM after 48 hrs by coulter counting; conditions: BT-549, 48 h, read-out: GI; outline: as §1
T47D = test: Growth inhibition of human T47D cells at 10 uM after 48 hrs by coulter counting; conditions: read-out: GI; outline: as §2
OVCAR-8 = test: Growth inhibition of human OVCAR8 cells at 10 uM after 48 hrs by coulter counting; conditions: OVCAR-8, 48 h, read-out: GI; outline: as §1
786-0 = test: Growth inhibition of human 786-0 cells at 10 uM after 48 hrs by coulter counting; conditions: 786-0, 48 h, read-out: GI; outline: as §1
SN12C = test: Growth inhibition of human SN12C cells at 10 uM after 48 hrs by coulter counting; conditions: read-out: GI; outline: as §1
TK-10 = test: Growth inhibition of human TK10 cells at 10 uM after 48 hrs by coulter counting; conditions: TK-10, 48 h, read-out: GI; outline: as §2
SF-539 = test: Growth inhibition of human SF539 cells at 10 uM after 48 hrs by coulter counting; conditions: SF-539, 48 h, read-out: GI; outline: as §1
HCC 2998 = test: Growth inhibition of human HCC2998 cells at 10 uM after 48 hrs by coulter counting; conditions: HCC 2998, 48 h, read-out: GI; outline: as §1
IGROV-1 = test: Growth inhibition of human IGROV1 cells at 10 uM after 48 hrs by coulter counting; conditions: IGROV-1, 48 h, read-out: GI; outline: as §1
OVCAR-4 = test: Growth inhibition of human OVCAR4 cells at 10 uM after 48 hrs by coulter counting; conditions: OVCAR-4, 48 h, read-out: GI; outline: as §1

Measured: inhibition of growth at 10 µM

CCN1CC2=C(N=C3SC=CN3C2c2cccs2)/C(=C/c2cccs2)C1 (stereo not given)
21.6%: A498
11.4%: T47D
14.2%: SNB-75
26.2%: UO-31
not listed: SF-539 | HCC 2998 | IGROV-1 | OVCAR-4
> 10%: all other assays above

C1=CN2C(=NC3=C(CCC/C3=C\c3cccs3)C2c2cccs2)S1 (stereo not given)
28.7%: UO-31
13%: LOX IMVI
10.4%: SNB-75
not listed: HCT-15 | OVCAR-8 | 786-0 | SN12C | TK-10
> 10%: all other assays above
